Source: publication PMC8451875 (British Journal of Clinical Pharmacology, 2021)

Experiments:
[1] = Phase I 2-way drug interaction study, steady-state plasma pharmacokinetics; format: in vivo, healthy adults
In short: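 After an overnight fast of ≥8 h and a moderate-fat meal 30 min before dosing, each drug was given once daily in fixed sequence. Plasma was sampled predose daily, then postdose on the final dosing day at 1–24 h, extended to 72 h or 96 h. Noncompartmental ln-transformed AUC0-t, Cmax and Ct were fitted by linear mixed model (period fixed, participant random) for GMR and 90% CI. t1/2 was descriptive.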

[2] = Phase I 2-way drug interaction study, safety and tolerability; format: in vivo, healthy adults; details: for overall drug interaction, tolerability and safety finding: administered alone or in combination, healthy adults
In short: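 Open-label, fixed-sequence study in healthy men and women aged 18–55 years with BMI 18.5–31.0 kg/m2. Each drug was given alone and in combination, with a moderate-fat meal 30 min before dosing. Adverse events were monitored along with clinical laboratory values, vital signs, electrocardiography and physical examination, and summarised descriptively.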

[3] = healthy participants administered GSK3640254; cited from earlier work
[4] = system: HIV‐1 subtypes; details: no cross-resistance to currently approved antiretroviral treatments; cited from earlier work
[5] = dolutegravir 50 mg + GSK3640254 200 mg QD, after Day 7 dose, n = 16

C=C(C)[C@@H]1CC[C@]2(NCCN3CCS(=O)(=O)CC3)CC[C@]3(C)[C@H](CC[C@@H]4[C@@]5(C)CC=C(C6=CC[C@@](CF)(C(=O)O)CC6)C(C)(C)[C@@H]5CC[C@]43C)[C@@H]12 [GSK3640254]
GSK3640254 t1/2, geometric mean (SD Ln) [1, 5]: 23.42 (1.16) h | AUC ([1]; human, plasma, 200 mg): 26700 ng·h/mL | Cmax ([1]; human, plasma, 200 mg): 1680 ng/mL | Tmax ([1]; human, plasma, 200 mg): 5 h | concentration at 24 h ([1]; human, plasma, 200 mg): 860 ng/mL | contact dermatitis at the electrocardiographic electrode site ([2]; 16 participants per treatment): 1 event | overall drug interaction, tolerability and safety finding [2]: not associated with drug–drug interactions or major tolerability or safety findings | most commonly reported adverse event [3]: headaches | inhibition across HIV‐1 subtypes [4]: demonstrated inhibition

C[C@@H]1CCO[C@H]2Cn3cc(C(=O)NCc4ccc(F)cc4F)c(=O)c(O)c3C(=O)N12 [dolutegravir, reference compound]
dolutegravir Tmax (median [min, max]) ([1]; dolutegravir 50 mg + GSK3640254 200 mg QD, Day 7, n = 16): 3.0 (1.0, 4.5) h | dolutegravir t1/2, geometric mean (SD Ln) [1, 5]: 14.69 (1.13) h | dolutegravir Cmax, geometric mean (SD Ln) ([1]; dolutegravir 50 mg QD alone, Day 5, steady state, moderate-fat meal, plasma, n = 16): 4.96 (1.18) μg/mL | dolutegravir t1/2, geometric mean (SD Ln) ([1]; dolutegravir 50 mg QD alone, after Day 5 dose, n = 16): 14.49 (1.13) h | concentration at 24 h ([1]; human, plasma, 50 mg): 1370 ng/mL | overall drug interaction, tolerability and safety finding [2]: not associated with drug–drug interactions or major tolerability or safety findings
